Experimental findings from ChEMBL document CHEMBL2093137, “WHO-TDR NTD Screening” are described below.

Data set [1] in a line: WHO-TDR: Cytotoxicity. The data set is classed as toxicity, cell-based. As to conditions: human, MRC5 cells.
The next data set relates to Plasmodium falciparum K1. Kind of data set: WHO-TDR: Malaria. It is filed as functional, organism-based, Homo sapiens. The settings on record: Erythrocyte. A digest of the protocol:
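Values are IC50 figures for antiplasmodial potency. They come from a whole-organism screen of 10,000 diverse Life Chemicals compounds against Plasmodium falciparum K1 growing inside human red blood cells, run by previously published standard procedures.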

Another data set deals with Trypanosoma cruzi. Kind of data set: WHO-TDR: Chagas disease. It is filed as functional, organism-based, Homo sapiens. The settings on record: MRC5. A digest of the protocol:
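Following previously published standard procedures, with a reference drug as positive control, a whole-organism assay was run on Trypanosoma cruzi Tulahuen CL2 beta-galactosidase strain amastigotes inside MRC-5SV2 human lung fibroblast host cells. The 10,000 compounds tested formed a diverse Life Chemicals library filtered for drug-likeness and reactive groups. Results are expressed as IC50 for antiparasitic potency.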

Data set [2] concerns Trypanosoma brucei brucei. Kind of data set: WHO-TDR: Human African Trypanosomiasis (HAT). It is filed as functional, organism-based. As to conditions: Squib-427. The essentials: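 Values are IC50 figures for antiparasitic potency. They come from a whole-organism screen of 10,000 diverse Life Chemicals compounds against bloodstream-form Trypanosoma brucei (Squib 427 strain).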

The subject of a further data set is Leishmania infantum. Kind of data set: WHO-TDR: Leishmaniasis. The data set is classed as functional, organism-based, Mus musculus. The settings on record: Macrophage. A digest of the protocol: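 Values are IC50 figures for antiparasitic potency. They come from a whole-organism screen of a 10,000-compound diverse Life Chemicals library against Leishmania infantum MHOM/MA(BE)/67 amastigotes inside murine peritoneal macrophage host cells.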

Another data set has as its system Schistosoma mansoni. Kind of data set: WHO-TDR: Schistosomiasis. On the set-up: concentration or dose not given beside the values. The data set is classed as functional. A digest of the protocol: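 Percent inhibition and IC50 describe activity against whole Schistosoma mansoni worms of the Puerto Rican strain, tested as larvae and/or adults. The compounds screened were a diverse set of 10,000 from Life Chemicals, filtered for drug-likeness and reactive groups. Testing followed previously published standard procedures, with a reference drug as positive control.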

The next data set deals with Onchocerca ochengi. Kind of data set: WHO-TDR: Onchocerciasis. It is filed as functional. More on the design: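 at 12.5 µM on microfilariae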. A digest of the protocol:
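Percent inhibition and IC50 describe activity against microfilariae of Onchocerca ochengi or Onchocerca lienalis, used as animal-pathogen substitutes for the human parasite. The compounds tested made up a 10,000-member diverse library from Life Chemicals.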

Another data set deals with Brugia malayi. Kind of data set: WHO-TDR: Lymphatic Filariasis. More on the design: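 tested at 10 µM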. It is filed as functional. A digest of the protocol:
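The screening set was a 10,000-compound diverse library from Life Chemicals, filtered for drug-likeness and for reactive groups. It was run against Brugia malayi microfilariae as whole organisms, using previously published standard procedures. Reference drugs acted as positive controls, and activity is reported both as percent inhibition and as IC50.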

In brackets after ≈: the same amount, converted by molar mass.

A word on the IC50: it is the concentration that inhibits the measured activity by half. The % Inhibition is how much of the control response was suppressed. Take `O=C(NCCNc1ccc(Nc2ccncc2)nn1)Nc1ccc(Cl)cc1`: the IC50 (in data set [1]; in the data set with Plasmodium falciparum K1; in the data set with Trypanosoma cruzi; in data set [2]; with Leishmania infantum) was more than 11.5 µg/mL throughout. Also, the “% Inhibition” value is 0% with Schistosoma mansoni, 100% in the data set on Onchocerca ochengi and 0% in the data set on Brugia malayi.

As to `O=C(CSc1ccc(F)cc1)N(CCCn1ccnc1)c1nc2c(F)cccc2s1`, the IC50 in data set [1] is more than 14.4 µg/mL; in the data set with Plasmodium falciparum K1 it was 2.13 µg/mL (≈ 4.8 µM); with Trypanosoma cruzi, 5.11 µg/mL (≈ 11.5 µM); in data set [2], 4.62 µg/mL (≈ 10.4 µM); in the data set on Leishmania infantum, more than 14.4 µg/mL. The “% Inhibition” value in the data set on Schistosoma mansoni amounted to 0%; with Onchocerca ochengi it was 100%; in the data set on Brugia malayi, 0%.

As for `Cc1ccc(-c2ccc(=O)n(CCCNS(=O)(=O)c3ccc(Cl)s3)n2)cc1`, the IC50 was 5.29 µg/mL (≈ 12.5 µM) in data set [1]; more than 12.7 µg/mL in the data set with Plasmodium falciparum K1; more than 12.7 µg/mL with Trypanosoma cruzi; more than 12.7 µg/mL in data set [2]; more than 12.7 µg/mL with Leishmania infantum. In addition, the results for the “% Inhibition” value in the data set on Schistosoma mansoni, with Onchocerca ochengi and with Brugia malayi were 0%, 100% and 0%, respectively.

Regarding `O=S(=O)(c1cccc(F)c1)N1CCN(c2ccc(-c3ccncc3)nn2)CC1`, the IC50 is more than 12 µg/mL in data set [1]; more than 12 µg/mL in the data set with Plasmodium falciparum K1; more than 12 µg/mL with Trypanosoma cruzi; more than 12 µg/mL in data set [2]; 0.388 µg/mL (≈ 0.971 µM) with Leishmania infantum. The results for the “% Inhibition” value in the data set with Schistosoma mansoni, in the data set with Onchocerca ochengi and in the data set with Brugia malayi were 0%, 0% and 33.33%, respectively.

For the compound `COc1ccc(OC)c2sc(N(CC3CCCO3)C(=O)c3ccn(C)n3)nc12` (stereo not given), the IC50 in data set [1] is more than 12.1 µg/mL; in the data set with Plasmodium falciparum K1, more than 12.1 µg/mL; with Trypanosoma cruzi, more than 12.1 µg/mL; in data set [2], more than 12.1 µg/mL; with Leishmania infantum, 0.391 µg/mL (≈ 0.971 µM). Besides, the “% Inhibition” value in the data set on Schistosoma mansoni was determined as 16.7%; in the data set on Onchocerca ochengi it was 0%; in the data set with Brugia malayi it was 0%.

As to `COc1ccc(OC)c(S(=O)(=O)NCCNc2ccc(Nc3cc(C)ccn3)nn2)c1`, the IC50 in data set [1] was more than 13.3 µg/mL; in the data set on Plasmodium falciparum K1, 5.13 µg/mL (≈ 11.5 µM); in the data set with Trypanosoma cruzi, more than 13.3 µg/mL; in data set [2], 4.66 µg/mL (≈ 10.5 µM); in the data set with Leishmania infantum it was more than 13.3 µg/mL. Besides, the “% Inhibition” value with Schistosoma mansoni came out at 0%; in the data set with Onchocerca ochengi, 100%; with Brugia malayi it was 50%.

As to `COc1ccc(S(=O)(=O)N2CCN(c3ccc(Nc4ccccn4)nn3)CC2)cc1`, the IC50 is more than 12.8 µg/mL in data set [1]; more than 12.8 µg/mL in the data set with Plasmodium falciparum K1; more than 12.8 µg/mL in the data set with Trypanosoma cruzi; more than 12.8 µg/mL in data set [2]; 0.414 µg/mL (≈ 0.971 µM) in the data set on Leishmania infantum. Besides, the “% Inhibition” value is reported as 16.7% in the data set on Schistosoma mansoni, 0% in the data set on Onchocerca ochengi and 0% in the data set on Brugia malayi.

In the case of `Cc1ccnc(Nc2ccc(NCCNC(=O)c3cccc(C(F)(F)F)c3)nn2)c1`, the IC50 in data set [1] is 9.41 µg/mL (≈ 22.6 µM); in the data set with Plasmodium falciparum K1, 1.48 µg/mL (≈ 3.56 µM); in the data set with Trypanosoma cruzi, more than 12.5 µg/mL; in data set [2], more than 12.5 µg/mL; in the data set on Leishmania infantum it was more than 12.5 µg/mL. Further, the “% Inhibition” value was 0% in the data set with Schistosoma mansoni, 100% in the data set with Onchocerca ochengi and 0% in the data set on Brugia malayi.

For `Cc1cc(C)cc(NC(=O)NCCNc2ccc(Nc3ccccn3)nn2)c1`, the IC50 in data set [1] was more than 11.3 µg/mL; in the data set with Plasmodium falciparum K1 it was more than 11.3 µg/mL; in the data set with Trypanosoma cruzi it was more than 11.3 µg/mL; in data set [2] it was more than 11.3 µg/mL; in the data set on Leishmania infantum, 0.367 µg/mL (≈ 0.972 µM). Also, the “% Inhibition” value was 0% in the data set with Schistosoma mansoni, 100% in the data set with Onchocerca ochengi and 0% in the data set on Brugia malayi.

As to `CC(C)(C)C(=O)N1CCc2ccc(NC(=O)Cc3cccs3)cc21`, the IC50 was more than 10.3 µg/mL in data set [1]; more than 10.3 µg/mL with Plasmodium falciparum K1; 4.11 µg/mL (≈ 12 µM) with Trypanosoma cruzi; more than 10.3 µg/mL in data set [2]; 0.333 µg/mL (≈ 0.972 µM) in the data set with Leishmania infantum. In addition, the entries for the “% Inhibition” value with Schistosoma mansoni, with Onchocerca ochengi and with Brugia malayi were 0%, 50% and 0%, respectively.
